# rRNA inh HTS: inhibits bacterial ribosomal RNA function over humanized ribosomes; E. coli WT GFP vs humanized-ribosome RFP mutants, fluorescence, 24 h; active compounds read low; DMSO median 0, no signal -100; GFP signal change (wild-type ribosome), % (test concentration not listed); 350,000 compounds, 1.6% hits;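 active = significant combined selectivity score with lowered wild-type GFP, culture density cut under 30%, mutant RFP and density less affected; inactive = any of these conditions unmet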
# ERAP1 inh: ERAP1 (human) enzyme inhibition | recombinant ERAP1, Leu-AMC fluorescence, 60 min | Q9NZ08 | AID 652197 | inhibition, % at 10.7 µM | 340,000 compounds, 0.15% hits;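 active = mean replicate inhibition of at least 30%, or all replicates individually reaching that 30% level; inactive = mean below 30% and not every replicate reaching it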;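 also: 0% = neutral control wells and 100% = L-leucinethiol positive control wells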
# Target sequence (Q9NZ08 whole entry, looked up): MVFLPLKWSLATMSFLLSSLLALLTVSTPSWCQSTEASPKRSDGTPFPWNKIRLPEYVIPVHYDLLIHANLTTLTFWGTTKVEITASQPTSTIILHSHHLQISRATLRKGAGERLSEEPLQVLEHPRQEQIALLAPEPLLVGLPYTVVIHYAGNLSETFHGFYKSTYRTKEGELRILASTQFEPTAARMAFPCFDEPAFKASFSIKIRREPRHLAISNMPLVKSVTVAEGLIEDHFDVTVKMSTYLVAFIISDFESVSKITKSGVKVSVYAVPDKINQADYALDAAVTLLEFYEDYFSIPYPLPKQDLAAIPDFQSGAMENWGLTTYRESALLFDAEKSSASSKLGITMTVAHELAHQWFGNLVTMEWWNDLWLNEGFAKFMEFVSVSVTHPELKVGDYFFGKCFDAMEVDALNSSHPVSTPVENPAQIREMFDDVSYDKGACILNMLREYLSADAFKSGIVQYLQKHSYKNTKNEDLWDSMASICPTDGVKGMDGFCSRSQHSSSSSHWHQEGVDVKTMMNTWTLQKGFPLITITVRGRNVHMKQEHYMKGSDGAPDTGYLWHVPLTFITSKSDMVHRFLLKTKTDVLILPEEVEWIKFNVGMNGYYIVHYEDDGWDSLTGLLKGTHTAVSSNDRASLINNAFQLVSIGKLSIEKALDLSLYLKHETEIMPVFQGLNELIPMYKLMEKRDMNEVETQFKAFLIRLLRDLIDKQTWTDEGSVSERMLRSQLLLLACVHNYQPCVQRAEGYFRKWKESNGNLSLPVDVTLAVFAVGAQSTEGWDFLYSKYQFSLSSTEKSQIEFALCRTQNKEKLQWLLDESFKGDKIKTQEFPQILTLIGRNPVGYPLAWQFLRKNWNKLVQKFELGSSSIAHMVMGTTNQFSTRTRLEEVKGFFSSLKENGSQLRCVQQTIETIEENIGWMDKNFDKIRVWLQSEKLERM
# SIRT5 inh: blocks human SIRT5 desuccinylation of peptide; AID 652115; Q9NXA8; inhibition, % at 15 µM; Purified SirT5, succinyl-peptide AMC, trypsin-coupled fluorescence; 330,000 compounds, 1.1% hits; in the data active = inhibition above about 15%
# CFTR F508del cor: correctors of CFTR F508del function in bronchial epithelial cells. CFBE cells, YFP halide quenching; stimulated with forskolin plus potentiator P3; % fluorescence drop versus neutral controls. activity (quench increase), % at 7.58 µM. 350,000 compounds, 0.36% hits;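 active = mean added fluorescence quench of at least 8% versus neutral control, with both replicates also reaching 8%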;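 also: cells transiently co-express mutant CFTR-F508del with the halide-sensitive YFP; corrector assay measuring rescue of mutant channel to the surface after 24 h compound exposure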
# S100A4 MyoIIA: blocks human S100A4 binding to myosin IIA peptide | inhibition, % at 10.7 µM | AID 652163 | S100A4/TAMRA-MyoIIA peptide fluorescence polarization | 360,000 compounds, 0.14% hits | P26447;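 active = mean inhibition of at least 70% across replicates, with every replicate also reaching that level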
#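 Test system – S100A4 monomer (human) · Compound – single-point compound testing · Schedule – 5 min incubation before reading · Probe or stimulus – TAMRA-labelled myosin IIA heavy-chain peptide probe, 5 nM · Benchmarks – neutral control DMSO, positive control TFP · Medium – Calcium-containing HEPES buffer, pH 7.2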
# Active calls of the source: *; / = no result given; ! = not confirmed by another sample. Sampled rows, rich in hits. Any-hit rate of the full collection: about 3.1%.
SMILES,rRNA inh HTS,ERAP1 inh,SIRT5 inh,CFTR F508del cor,S100A4 MyoIIA
CC(=O)C(=Cc1ccc(Cl)cc1)C(=O)c1ccccc1,-35.0*,-0.6,1.6,4.6,3.9
O=C(NNC(=O)c1cccc2ccccc12)c1ccc(Br)cc1,-2.5,-8.9,-1.5,/,6.9
CN(C)c1ccc(C(=O)c2ccccc2C(=O)O)cc1[N+](=O)[O-],-5.2,-3.3,27.7*,-1.4,14.8
COc1cccc(-c2cc3nc(Nc4ccc(OC)c(OC)c4)n(C)c(=O)c3s2)c1,-6.1,-0.5,-0.6,-0.2,-1.6
O=C(Cc1ccccn1)NCC[C@@H]1CC[C@H](NC(=O)Nc2ccc(C(F)(F)F)cc2)[C@@H](CO)O1,-3.0,-1.3,-0.7,14.2*,-7.7
C[C@@H]1CN([C@@H](C)CO)S(=O)(=O)c2ccc(/C=C/c3ccccc3)cc2O[C@H]1CN(C)C(=O)Nc1ccc(F)cc1,-0.8,-4.2,14.4,4.2,1.8
Cc1ccc(S(=O)(=O)N(CC(=O)NCc2ccco2)C2CCCCC2)cc1,-28.1*,-0.4,-0.1,2.5,-9.7
CC1CCN(C(=O)C2COc3ccccc3O2)CC1 (stereo not given),5.8,1.3,-3.0,15.6*,-3.2
C[C@H]1CCCCO[C@@H](CN(C)C(=O)C2CCCCC2)[C@@H](C)CN([C@@H](C)CO)C(=O)c2cc(NC(=O)Nc3ccc(F)cc3)ccc2O1,-0.5,4.5,1.7,1.4,-8.6
CCN(c1cccc(C)c1)S(=O)(=O)c1ccc(-c2cc(C)no2)s1,-3.2,-5.1,-1.8,9.2*,-0.8
CCS(=O)(=O)Nc1ccc2c(c1)C(=O)N(C)[C@@H]1CC[C@@H](CC(=O)OC)O[C@H]1CO2,0.1,0.3,-1.6,0.7,1.4
O=c1oc2ccccc2c(NCc2ccccc2)c1[N+](=O)[O-],-21.0,2.8,/,1.8,-13.1
O=C(C[C@H]1CC[C@@H]2[C@H](COC[C@H](O)CN2Cc2ccc3c(c2)OCO3)O1)N1CCOCC1,-0.4,1.4,-0.6,-2.1,7.7
COc1ccc(NC(=O)N(C)C[C@H]2Oc3ccc(NC(=O)C4CC4)cc3CC(=O)N([C@H](C)CO)C[C@H]2C)cc1,2.8,/,-5.8*,-2.6,/
CCN(CC)CCn1nc2c3c(cccc3c1=O)-c1ccccc1-2,-23.2,2.4,-1.0,17.7*,-0.2
CCC/C(O)=C1\C(=O)CC(C)(C)CC1=NCc1ccccc1,-22.1*,-2.1,-2.3,-3.1,2.0
O=C(CN1CCOCC1)N1CC[C@H]2[C@H](CO)Nc3ccc(-c4ccc(F)cc4)cc3[C@H]21,0.3,-3.2,34.4*,1.0,-2.5
C[C@H]1CN([C@@H](C)CO)S(=O)(=O)c2ccc(C#CC3CCCC3)cc2O[C@@H]1CN(C)Cc1cccnc1,-14.0,-0.9,16.6*,-1.0,25.7
O=C(c1ccc(F)cc1)N1CC(=O)N2[C@@H](CO)[C@@H](c3ccc(C#CCC4CCCC4)cc3)[C@@H]2C1,-10.3,4.3,3.6,-1.4,-5.5
Cc1oc2ccc(NS(=O)(=O)c3ccccc3)cc2c1C(=O)Nc1ccccc1,-16.3,1.7,20.7*,/,-4.5
O=S(=O)(c1ccc(OCc2ccc(Br)cc2)cc1)N1CCOCC1,4.4,4.3,-3.5,19.4*,0.6
COCn1cnc(-c2ccccc2)c1-c1ccccc1,-27.9*,4.2,3.3,-2.4,-1.7
C[C@@H]1CN([C@H](C)CO)C(=O)c2cc(NS(C)(=O)=O)ccc2O[C@@H](C)CCCCO[C@H]1CN(C)Cc1ccc(C(=O)O)cc1,-1.8,2.0,-4.1,-1.6,2.2
O=C(N[C@H]1CC[C@H](CC(=O)N2CCCCC2)O[C@@H]1CO)c1ccccn1,-0.2,/,-2.2,-0.9,/
COc1ccc(NC(=O)N(C)C[C@H]2Oc3ccc(NC(=O)Nc4cccc5ccccc45)cc3C(=O)N([C@H](C)CO)C[C@H]2C)cc1,0.2,1.2,0.6,0.0,6.4
SMILES,rRNA inh HTS,ERAP1 inh,SIRT5 inh,CFTR F508del cor,S100A4 MyoIIA
C[C@H](CO)N1C[C@H](C)[C@H](CN(C)C(=O)C2CCCCC2)OCCCC[C@H](C)Oc2ccc(NC(=O)Nc3ccc(C(F)(F)F)cc3)cc2C1=O,2.2,2.2,1.5,3.9,1.4
CCn1c(CCCCc2n[nH]c(=S)n2CC)n[nH]c1=S,15.1,6.5,-3.8,1.3,-3.4
NCC[C@H]1CC[C@H](NC(=O)Nc2ccc(F)cc2)[C@@H](CO)O1,0.5,0.5,7.3,0.9,1.4
O=C(C[C@H]1C[C@H]2c3cc(NC(=O)C4CCC4)ccc3O[C@H]2[C@@H](CO)O1)NCc1cccnc1,-3.4,0.4,2.4,-0.4,2.7
NC(=O)C1Cc2ccccc2CN1C(=O)c1cc(C2CC2)nn1-c1ccccc1 (stereo not given),-20.6*,0.1,-3.4,7.4,-4.8
Fc1ccc(CN2CCN(c3ncnc4scc(-c5ccccc5)c34)CC2)cc1,-51.6,0.5,2.3,4.0,-4.7
O=S(=O)(c1ccc(F)cc1)N1CC[C@@H]2[C@@H](CO)Nc3ccc(-c4ccc(F)cc4)cc3[C@@H]21,-28.2,/,/,15.9*,/
Cc1nc2ccc(NC(=O)c3ccc(=O)[nH]c3)cc2s1,4.5,37.0*,-4.0,1.5,3.5
O=C(c1ccc(F)cc1)N1CC(=O)N2[C@H](C1)[C@H](c1ccc(C#CCC3CCCC3)cc1)[C@@H]2CO,-8.7,4.4,19.4*,3.7,11.1
C[C@H](CO)N1C[C@H](C)[C@@H](CN(C)C(=O)C2CCC2)Oc2cc(C#C[C@@H](C)O)ccc2S1(=O)=O,2.3,-1.0,-0.7,-3.8,3.6
Cc1noc(C)c1S(=O)(=O)Nc1ccc2c(c1)CC(=O)N([C@@H](C)CO)C[C@@H](C)[C@@H](CN(C)C)O2,-2.3,-0.6,-2.2,-3.2,-2.1
CC(=O)N1CC(=O)N2[C@@H](CO)[C@H](c3ccc(-c4cccc(C(=O)N(C)C)c4)cc3)[C@@H]2C1,11.2,-2.4,-1.0,-1.3,-5.0
CN(C)C(=O)[C@@H]1[C@@H](CO)[C@@H]2Cn3c(ccc(/C=C/c4ccccc4)c3=O)[C@@H]2N1C(=O)c1cnccn1,0.4,-24.4,-13.6,2.2,-2.9
COc1ccc(C)cc1NS(=O)(=O)c1ccc(Br)s1,-11.9,0.2,-5.8,3.7,-25.3
O=[N+]([O-])c1ccc(Sc2cccc[n+]2[O-])c2nonc12,15.7,13.7,-21.2,45.1*,-0.7
COc1ccc(NC(=O)NCCN2CCN(c3cc(OC)ccc3OC)CC2)cc1,14.8,0.7,28.0*,/,0.7
CC(C)N(C)Cc1cn(C)nc1-c1ccc(Oc2ccccc2)cc1,-6.0,-3.4,-2.9,0.3,-14.1
CCCNC(=O)N[C@@H]1C=C[C@@H](CC(=O)NC2CCC2)O[C@H]1CO,2.9,-3.0,-10.9,0.7,-2.3
